# Reference: ChEMBL document CHEMBL3232766, “Discovery of lead compounds targeting the bacterial sliding clamp using a fragment-based approach” (J Med Chem, 2014)
# The source made the active and inactive calls. The calls are words filed in the database; no cut-off is given here.
# How the values were obtained:
# Escherichia coli [1] = assay: Inhibition of Escherichia coli DNA polymerase 3 beta assessed as inhibition of 5-carboxyfluorescein-QLDLF binding at <1 mM by fluorescence polarization-based competition assay
# In short: (§1)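 Competition fluorescence polarization with E. coli sliding clamp and tracer 5-carboxyfluorescein-QLDLF (Kd 70 nM). Inhibition of tracer binding plotted against inhibitor concentration. IC50 converted to Ki using the Kenakin correction for ligand depletion.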
# [2] = Inhibition of Escherichia coli DNA polymerase 3 beta assessed as inhibition of 5-carboxyfluorescein-QLDLF binding by fluorescence polarization-based competition assay; in short: as §1
# Escherichia coli [3] = assay: Antibacterial activity against Escherichia coli DH5[alpha] after 24 hrs by broth microdilution method; format: functional
# In short: (§2)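 CLSI broth microdilution in cation-adjusted Mueller Hinton II broth. Overnight cultures diluted to 5 × 10⁴ CFU/mL. Compounds from 100 mM DMSO stocks, serially 2-fold diluted. OD read at 595 nm before and after 24 h at 37 °C. MIC taken as lowest concentration with background-subtracted OD <0.1. Controls: medium blank, DMSO vehicle, antibiotic.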
# [4] = Distribution coefficient, log D of the compound at pH 7.2; format: physicochemical; settings: octanol/water
# Staphylococcus aureus = assay: Antibacterial activity against Staphylococcus aureus NCTC 8325 after 24 hrs by broth microdilution method; format: functional; settings: NCTC 8325, 24 h; in short: as §2
# Acinetobacter baylyi = assay: Antibacterial activity against Acinetobacter baylyi ADP1 after 24 hrs by broth microdilution method; format: functional; settings: ADP1, 24 h; in short: as §2
# Bacillus subtilis = assay: Antibacterial activity against Bacillus subtilis SU5 after 24 hrs by broth microdilution method; format: functional; settings: SU5, 24 h; in short: as §2
# Escherichia coli [5] = assay: Inhibition of Escherichia coli DNA polymerase 3 beta assessed as inhibition of M13 ssDNA replication at 500 to 1000 uM after 60 mins by agarose gel electrophoresis-UV transilluminator analysis in presence of polymerase 3 alpha and reconstituted clamp loader complex gamm3-delta-delta'
# In short: (§3)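 Reconstituted replication of 3 nM RNA-primed M13 ssDNA in 20 mM Tris-HCl pH 7.6, 10 mM MgCl2, 0.8 mM ATP, 8.4 mM DTT, 0.6 mM each dNTP, 120 mM NaCl, with 211 nM Pol III α, 700 nM SSB tetramer, 210 nM β dimer, 42 nM γ3δδ′. Compounds added at 0 °C, final 3.4% DMSO. Run 60 min at 30 °C, quenched with EDTA/SDS, products resolved on 0.7% agarose, SYBR Gold stained, viewed by UV.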
# Escherichia coli [6] = assay: Inhibition of Escherichia coli DNA polymerase 3 beta assessed as inhibition of M13 ssDNA replication at 250 uM after 60 mins by agarose gel electrophoresis-UV transilluminator analysis in presence of polymerase 3 alpha and reconstituted clamp loader complex gamm3-delta-delta'; in short: as §3
SMILES,inhibition (Escherichia coli [1]),IC50 [2] [µM],MIC (Escherichia coli [3]) [µM],logD ([4]; read-out: logD),MIC (Staphylococcus aureus) [µM],MIC (Acinetobacter baylyi) [µM],MIC (Bacillus subtilis) [µM],inhibition (Escherichia coli [5]),logD [4],inhibition (Escherichia coli [6]),Ki [2] [µM]
O=[N+]([O-])c1ccc2cn[nH]c2c1,inactive,,,,,,,,,,
O=C(O)c1ccc(-c2ccc(F)cc2)cc1,,504,2500,-3.17,5000,5000,2500,Active,,,280
Clc1ccc2c(c1)c1ccccc1n2CC1CO1 (centres undefined),,358,,,,,,Active,4.93,,199
O=C(O)c1cc2[nH]c3c(c2cc1Cl)CCCC3,,389,2500,-0.48,2500,5000,2500,Active,,,216

# The next lines start with results.
inhibition (Escherichia coli [1]),IC50 [2] [µM],MIC (Escherichia coli [3]) [µM],logD ([4]; read-out: logD),MIC (Staphylococcus aureus) [µM],MIC (Acinetobacter baylyi) [µM],MIC (Bacillus subtilis) [µM],inhibition (Escherichia coli [5]),logD [4],inhibition (Escherichia coli [6]),SMILES,Ki [2] [µM]
inactive,,,,,,,,,,O=C1Nc2ccc(Cl)cc2C1=O,
,899,78,4.44,78,156,78,,,,CCOC(=O)[C@@H]1CCCc2c1[nH]c1ccc(Cl)cc21,499
,> 1000,156,,156,78,78,,,,COC(=O)[C@@H]1CCCc2c1[nH]c1ccc(Cl)cc21,
inactive,,,,,,,,,,O=[N+]([O-])c1ccc2[nH]ccc2c1,
inactive,,,,,,,,,,NC(=O)c1ccc(F)c(F)c1,
,115,313,0.36,156,313,156,,,Active,O=C(O)[C@@H]1CCCc2c1[nH]c1ccc(Cl)cc21,64
